The text below walks through data of ChEMBL document CHEMBL4304753, “Identification of New Small-Molecule Inducers of Estrogen-related Receptor α (ERRα) Degradation” (ACS Med Chem Lett, 2019).

Activity calls are given as the source filed them. The calls are words filed in the database; no cut-off is given here.

Usually IC50 stands for the concentration at which inhibition is half-maximal. Low values mean inhibition by little substance, high ones a need for much substance.

The target of assay [1] is T1, Steroid hormone receptor ERR1 (Homo sapiens, UniProt P11474).
T1 sequence (P11474 whole entry): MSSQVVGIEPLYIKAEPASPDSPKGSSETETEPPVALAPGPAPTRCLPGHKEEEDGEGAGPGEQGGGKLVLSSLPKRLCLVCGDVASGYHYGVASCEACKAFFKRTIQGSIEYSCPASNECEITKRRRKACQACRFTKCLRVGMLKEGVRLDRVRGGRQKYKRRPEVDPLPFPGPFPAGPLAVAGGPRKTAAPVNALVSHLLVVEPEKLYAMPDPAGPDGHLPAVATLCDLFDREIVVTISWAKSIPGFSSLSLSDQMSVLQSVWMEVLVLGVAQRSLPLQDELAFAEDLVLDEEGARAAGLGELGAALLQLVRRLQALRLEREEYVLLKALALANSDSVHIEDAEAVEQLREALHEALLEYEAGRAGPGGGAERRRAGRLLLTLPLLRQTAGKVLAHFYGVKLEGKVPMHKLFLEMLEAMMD
The assay can be described thus: Binding affinity to GST-tagged ERRalpha-LBD (unknown origin) using fluorescein-conjugated coactivator PGC-1alpha incubated for 1 hr by TR-FRET assay. Background: In TR-FRET formats the signal depends on donor and acceptor labels being close together.

Assay [2] concerns the target T2, von Hippel-Lindau disease tumor suppressor/Steroid hormone receptor ERR1 (Homo sapiens) (UniProt P11474+P40337). The assay can be described thus: Protac activity at VHL/ERRalpha in human MDA-MB-231 cells assessed as induction of […] degradation at 30 nM incubated for 4 hrs by Western blot analysis relative to control. The assay is classed as cell-based. Summed up:
(§1)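 MDA-MB-231 breast cancer cells were treated at the indicated concentrations for 4.0 h. ERRα protein was measured by Western blot, and % degradation was derived by densitometric image analysis. Values are means of at least three independent experiments.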
(In general: Immunoblotting shows a protein as a band on a membrane.)

Assay [3] has as its target T2, von Hippel-Lindau disease tumor suppressor/Steroid hormone receptor ERR1 (Homo sapiens). Kind of assay: Protac activity at VHL/ERRalpha in human MDA-MB-231 cells assessed as induction of […] degradation at 100 nM incubated for 4 hrs by Western blot analysis relative to control. It is filed as cell-based. Summed up:
as §1

Assay [4] concerns the target T3, Steroid hormone receptor ERR1 (Homo sapiens) (UniProt P11474).
T3 sequence (whole entry): T1 sequence (P11474 whole entry)
The assay can be described thus: Ratio of IC50 for XCT790 to IC50 for test compound for binding affinity to GST-tagged ERRalpha-LBD (unknown origin) using fluorescein-conjugated coactivator PGC-1alpha incubated for 1 hr by TR-FRET assay.

Assay [5] concerns the target T2, von Hippel-Lindau disease tumor suppressor/Steroid hormone receptor ERR1 (Homo sapiens). Kind of assay: Protac activity at VHL/ERRalpha in human MDA-MB-231 cells assessed as induction of […] degradation at 300 nM incubated for 4 hrs by Western blot analysis relative to control. The assay is classed as cell-based. In a few lines:
as §1

The target is the same in assay [6]. Kind of assay: Protac activity at VHL/ERRalpha in human MDA-MB-231 cells assessed as induction of […] degradation at 1 uM incubated for 4 hrs by Western blot analysis. It is filed as cell-based. Summed up: as §1
Assay [7] shares this target. The assay can be described thus: Protac activity at VHL/ERRalpha in human MDA-MB-231 cells assessed as decrease in PDK4 protein expression level at 100 nM incubated for 24 hrs by Western blot analysis. It is filed as cell-based. In a few lines: (§2)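 MDA-MB-231 breast cancer cells were exposed to the degrader for 24 h. Protein levels of the ERRα downstream targets ATP5B, MCAD and PDK4 were then assessed by Western blot.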

Assay [8] deals with von Hippel-Lindau disease tumor suppressor/Estrogen-related receptor gamma (Homo sapiens) (UniProt P62508+P40337). Kind of assay: Protac activity at VHL/ERRgamma in human MDA-MB-231 cells assessed as induction of […] degradation up to 10 uM incubated for 4 hrs by Western blot analysis. It is filed as cell-based. Summed up: (§3)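 Levels of the ERRβ and ERRγ homologues were assessed by Western blot in MDA-MB-231 cells after 4.0 h treatment at concentrations up to 10.0 μM.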
von Hippel-Lindau disease tumor suppressor/Estrogen-related receptor gamma (Homo sapiens), sequence (P40337 whole entry, looked up): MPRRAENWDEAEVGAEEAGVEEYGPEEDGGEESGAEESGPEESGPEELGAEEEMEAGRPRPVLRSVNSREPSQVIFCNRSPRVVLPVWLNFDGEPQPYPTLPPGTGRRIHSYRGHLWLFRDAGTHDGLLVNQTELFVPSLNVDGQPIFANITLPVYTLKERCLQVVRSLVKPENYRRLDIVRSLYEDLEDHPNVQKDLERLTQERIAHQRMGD
von Hippel-Lindau disease tumor suppressor/Estrogen-related receptor gamma (Homo sapiens), sequence (P62508 whole entry, looked up): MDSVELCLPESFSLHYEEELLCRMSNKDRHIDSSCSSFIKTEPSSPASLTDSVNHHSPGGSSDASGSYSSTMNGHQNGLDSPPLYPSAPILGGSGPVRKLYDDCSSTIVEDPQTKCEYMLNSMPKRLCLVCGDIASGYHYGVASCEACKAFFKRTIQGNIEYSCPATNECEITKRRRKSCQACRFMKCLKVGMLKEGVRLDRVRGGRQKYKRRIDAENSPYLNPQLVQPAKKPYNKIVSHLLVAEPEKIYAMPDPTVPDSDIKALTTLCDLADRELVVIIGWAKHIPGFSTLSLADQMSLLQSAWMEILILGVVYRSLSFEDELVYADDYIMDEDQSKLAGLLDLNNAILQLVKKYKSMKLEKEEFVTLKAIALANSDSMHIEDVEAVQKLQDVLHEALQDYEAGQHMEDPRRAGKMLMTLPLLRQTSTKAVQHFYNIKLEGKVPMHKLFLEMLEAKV

The target in assay [9] is T2, von Hippel-Lindau disease tumor suppressor/Steroid hormone receptor ERR1 (Homo sapiens). Kind of assay: Protac activity at VHL/ERRalpha in human MDA-MB-231 cells assessed as induction of […] degradation incubated for 4 hrs by Western blot analysis. The assay is classed as cell-based. In a few lines: as §1
Assay [10] has the same target. Kind of assay: Protac activity at VHL/ERRalpha in human MDA-MB-231 cells assessed as induction of […] degradation incubated for 48 hrs by Western blot analysis. The assay is classed as cell-based. In a few lines:
(§4)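 For the time course, MDA-MB-231 cells were exposed to PROTAC at 30 nM. ERRα protein was sampled from 30 min up to 48 h after treatment and analysed by Western blot.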

Assay [11] shares this target. The assay can be described thus: Protac activity at VHL/ERRalpha in human MDA-MB-231 cells assessed as induction of […] degradation incubated for 0.5 to 4 hrs by Western blot analysis. The assay is classed as cell-based. Summed up: as §4
Assay [12] has as its target von Hippel-Lindau disease tumor suppressor/Steroid hormone receptor ERR2 (Homo sapiens) (UniProt O95718+P40337). Kind of assay: Protac activity at VHL/ERRbeta in human MDA-MB-231 cells assessed as induction of […] degradation up to 10 uM incubated for 4 hrs by Western blot analysis. The assay is classed as cell-based. Summed up: as §3
In assay [13] the target is T2, von Hippel-Lindau disease tumor suppressor/Steroid hormone receptor ERR1 (Homo sapiens). Kind of assay: Protac activity at VHL/ERRalpha in human MDA-MB-231 cells assessed as induction of […] degradation at 3.0 nM incubated for 4 hrs by Western blot analysis. The assay is classed as cell-based. In a few lines:
as §1

The target is the same in assay [14]. Kind of assay: Protac activity at VHL/ERRalpha in human MDA-MB-231 cells assessed as induction of […] degradation at 10 nM incubated for 4 hrs by Western blot analysis relative to control. It is filed as cell-based. In a few lines: as §1
Assay [15] shares this target. Kind of assay: Protac activity at VHL/ERRalpha in human MDA-MB-231 cells assessed as decrease in MCAD protein expression level at 100 nM incubated for 24 hrs by Western blot analysis. The assay is classed as cell-based. In a few lines: as §2
Assay [16] has the same target. The assay can be described thus: Protac activity at VHL/ERRalpha in epoxomicin pre-treated human MDA-MB-231 cells assessed as induction of […] degradation at 30 nM incubated for 4 hrs by Western blot analysis. It is filed as cell-based. In a few lines:
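Before treatment with PROTAC at 30 nM for 4.0 h, MDA-MB-231 cells were preincubated with the proteasome inhibitor epoxomicin. ERRα protein was then assessed by Western blot.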

Assay [17] shares this target. Kind of assay: Protac activity at VHL/ERRalpha in human MDA-MB-231 cells assessed as decrease in ATP5B protein expression level at 100 nM incubated for 24 hrs by Western blot analysis. It is filed as cell-based. Summed up: as §2

T2 sequence (P40337 whole entry, looked up, one chain of several): as the sequence (P40337 whole entry, looked up) above
von Hippel-Lindau disease tumor suppressor/Steroid hormone receptor ERR2 (Homo sapiens), sequence (O95718 whole entry, looked up): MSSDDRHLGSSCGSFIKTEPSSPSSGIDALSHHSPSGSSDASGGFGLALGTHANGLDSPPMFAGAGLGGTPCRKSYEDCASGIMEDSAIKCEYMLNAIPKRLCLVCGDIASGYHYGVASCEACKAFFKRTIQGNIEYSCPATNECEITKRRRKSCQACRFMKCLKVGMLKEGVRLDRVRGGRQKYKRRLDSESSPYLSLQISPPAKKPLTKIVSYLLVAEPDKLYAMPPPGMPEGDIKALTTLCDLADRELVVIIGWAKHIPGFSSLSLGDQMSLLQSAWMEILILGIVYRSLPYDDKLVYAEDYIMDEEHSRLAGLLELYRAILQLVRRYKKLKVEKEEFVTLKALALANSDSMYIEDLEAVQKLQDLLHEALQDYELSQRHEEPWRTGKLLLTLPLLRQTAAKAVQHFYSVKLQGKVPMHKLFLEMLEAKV
von Hippel-Lindau disease tumor suppressor/Steroid hormone receptor ERR2 (Homo sapiens), sequence (P40337 whole entry, looked up): as the sequence (P40337 whole entry, looked up) above

Compound `COc1cc(/C=C(\C#N)C(=O)NCCCCCCC(=O)N[C@H](C(=O)N2C[C@H](O)C[C@H]2C(=O)NCc2ccc(-c3scnc3C)cc2)C(C)(C)C)ccc1OCc1ccc(C(F)(F)F)cc1C(F)(F)F` registered an IC50 in [1] of 12.3 nM. Also, the Activity in [2] worked out at 23%; in assay [3] it was 71%.
Regarding `COc1cc(/C=C(\C#N)C(=O)O)ccc1OCc1ccc(C(F)(F)F)cc1C(F)(F)F`, in assay [4], the Ratio IC50 is 11. In addition, the IC50 in assay [1] was determined as 5.67 nM.
As to `COc1cc(/C=C(\C#N)C(=O)NCCOCCOCCC(=O)N[C@H](C(=O)N2C[C@H](O)C[C@H]2C(=O)NCc2ccc(-c3scnc3C)cc2)C(C)(C)C)ccc1OCc1ccc(C(F)(F)F)cc1C(F)(F)F`, the Activity in assay [5] is 19%; in [2] it was 0%; in [3], 15%. The compound also came in with an IC50 in [1] of 5.33 nM.
Regarding `Cc1ncsc1-c1ccc(CNC(=O)[C@@H]2C[C@@H](O)CN2C(=O)[C@@H](N)C(C)(C)C)cc1`, the result in assay [6] was inactive.
`COc1cc(/C=C(\C#N)C(=O)NCCCCC(=O)O)ccc1OCc1ccc(C(F)(F)F)cc1C(F)(F)F` displayed a concentration for half-maximal inhibition (IC50) in assay [1] of 6 nM.
With `COc1cc(/C=C(\C#N)C(=O)NCCOCCOCCOCCC(=O)N[C@H](C(=O)N2C[C@H](O)C[C@H]2C(=O)NCc2ccc(-c3scnc3C)cc2)C(C)(C)C)ccc1OCc1ccc(C(F)(F)F)cc1C(F)(F)F`, the Activity in assay [5] worked out at 10%; in [2], 0%; in assay [3], 4%. In assay [1], this compound came in with an IC50 of 7 nM.
Turning to `COc1cc(/C=C(\C#N)C(=O)NCCCCC(=O)N[C@H](C(=O)N2C[C@H](O)C[C@H]2C(=O)NCc2ccc(-c3scnc3C)cc2)C(C)(C)C)ccc1OCc1ccc(C(F)(F)F)cc1C(F)(F)F`, the outcome in assay [7], in assay [11], in [13], in [15] and in [17] was Active. This compound also showed an IC50 in assay [1] of 12.7 nM. Moreover, the result in assay [8], in assay [10], in assay [12] and in assay [16] was inactive. Moreover, the Activity entry in [9] is “Dose-dependent effect”; in [14] it was 39%; in [2], 83%; in assay [3] it was 96%.
For `COc1cc(/C=C(\C#N)C(N)=O)ccc1OCc1ccc(C(F)(F)F)cc1C(F)(F)F`, the IC50 in assay [1] came out at 4.33 nM.
In assay [1], `COc1cc(/C=C(\C#N)C(=O)NCCOCCC(=O)O)ccc1OCc1ccc(C(F)(F)F)cc1C(F)(F)F` displayed an IC50 of 4.67 nM. In addition, in [6], the result was inactive.
`COc1cc(/C=C(\C#N)C(=O)NCCC(=O)N[C@H](C(=O)N2C[C@H](O)C[C@H]2C(=O)NCc2ccc(-c3scnc3C)cc2)C(C)(C)C)ccc1OCc1ccc(C(F)(F)F)cc1C(F)(F)F`: the IC50 in assay [1] turned out to be 7.33 nM. Besides, the Activity in [2] is 28%; in [3], 50%.
The like results for `COc1cc(/C=C(\C#N)C(=O)NCCOCC(=O)N[C@H](C(=O)N2C[C@H](O)C[C@H]2C(=O)NCc2ccc(-c3scnc3C)cc2)C(C)(C)C)ccc1OCc1ccc(C(F)(F)F)cc1C(F)(F)F` were, in that order, 11.3 nM, 79% and 92%.
In turn, `COCCNC(=O)/C(C#N)=C/c1ccc(OCc2ccc(C(F)(F)F)cc2C(F)(F)F)c(OC)c1` registered an IC50 in assay [1] of 4.33 nM.
In the case of `COc1cc(/C=C(\C#N)C(=O)NCCCCC(=O)N[C@H](C(=O)N2C[C@@H](O)C[C@H]2C(=O)NCc2ccc(-c3scnc3C)cc2)C(C)(C)C)ccc1OCc1ccc(C(F)(F)F)cc1C(F)(F)F`, in assay [1], the IC50 is 5.33 nM. Moreover, the Activity in assay [2] is 6%.
For the compound `COC(=O)/C(C#N)=C/c1ccc(OCc2ccc(C(F)(F)F)cc2C(F)(F)F)c(OC)c1`, in [1], the IC50 was 20.3 nM.
Compound `COc1cc(/C=C2\SC(=O)N(CCOCCC(=O)N[C@H](C(=O)N3C[C@H](O)C[C@H]3C(=O)NCc3ccc(-c4scnc4C)cc3)C(C)(C)C)C2=O)ccc1Oc1ccc(C#N)cc1C(F)(F)F` registered an IC50 in assay [1] of 8 nM. Also, the Activity in [2] turned out to be 1%; in [3], 40%.
The like results for `COc1cc(/C=C(\C#N)C(=O)NCCCC(=O)N[C@H](C(=O)N2C[C@H](O)C[C@H]2C(=O)NCc2ccc(-c3scnc3C)cc2)C(C)(C)C)ccc1OCc1ccc(C(F)(F)F)cc1C(F)(F)F` were, in that order, 6.33 nM, 58% and 85%.
Compound `COc1cc(/C=C(\C#N)C(=O)NCCOCCC(=O)N[C@H](C(=O)N2C[C@H](O)C[C@H]2C(=O)NCc2ccc(-c3scnc3C)cc2)C(C)(C)C)ccc1OCc1ccc(C(F)(F)F)cc1C(F)(F)F` showed a concentration for half-maximal inhibition (IC50) in [1] of 9.33 nM. For the same compound, the Activity in assay [14] came to 25%; in assay [2] it was 63%; in [3], 89%.
As to `COc1cc(/C=C(\C#N)C(=O)NCCCCCC(=O)N[C@H](C(=O)N2C[C@H](O)C[C@H]2C(=O)NCc2ccc(-c3scnc3C)cc2)C(C)(C)C)ccc1OCc1ccc(C(F)(F)F)cc1C(F)(F)F`, in [1], the IC50 was 5.67 nM. In addition, the figures for the Activity in assay [2] and in assay [3] were 58% and 78%, respectively.
For `COc1cc(/C=C(\C#N)C(=O)NCCCCCCCC(=O)N[C@H](C(=O)N2C[C@H](O)C[C@H]2C(=O)NCc2ccc(-c3scnc3C)cc2)C(C)(C)C)ccc1OCc1ccc(C(F)(F)F)cc1C(F)(F)F`, the 50% inhibitory concentration (IC50) in assay [1] amounted to 7.67 nM. The Activity is 3% in assay [2] and 9% in [3].
